The array DNA melting data of Ke et al. (doi:10.1101/2024.01.08.574731)

How the values were obtained:
[1] = folding enthalpy; higher = less favourable; fluorescence melt of hairpins on a sequencing array, two-state fit; settings: sodium 0.088 M
In short: (§1)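 Folding enthalpy and melting temperature were estimated with bootstrapped two-state fits and combined across four replicates by inverse-variance weighting, with fitted temperatures raised by 9.35 °C to match UV melts. The data were Cy3 fluorescence of library hairpins, with annealed Cy3 and quencher oligos, on a sequenced MiSeq flow cell in 50 mM Na-HEPES pH 8.0, 25 mM NaCl, imaged in 2.5 °C steps up to 60 °C and normalised to pre-quench Cy3 and control constructs.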

[2] = melting temperature; fluorescence melt of hairpins on a sequencing array, two-state fit, raised by 9.35 °C to match UV melts; settings: sodium 0.088 M
In short: as §1

Sequence | folding enthalpy [1] | Tm [2]
GCGCAGGCGAAAGCCCGC (((..(((....)))))) | -16.7 kcal/mol | 60.1 °C
GCGCAGGGAAACCTACGC (((.(((....))).))) | -39.9 kcal/mol | 50.1 °C
GCGCAGGGAAACCTGCAC (.(((((....))))).) | -12.7 kcal/mol | 47.6 °C
GCGCATGCGAAAGCACGC (((..(((....)))))) | -13.7 kcal/mol | 54.6 °C
GCGCATGGAAACACACGC (((..((....))..))) | -19.4 kcal/mol | 29.6 °C
GCGCCCCGAAAGGGCCGC (((.(((....))).))) | -19.8 kcal/mol | 61.2 °C
GCGCCCGAAAGGGACGC ((((((....))).))) | -27.1 kcal/mol | 68.1 °C
GCGCCCGAAAGGGCACGC ((((((....)))..))) | -13.4 kcal/mol | 63.3 °C
GCGCCCGAAAGGGGCCGC ((((((....)))..))) | -16.4 kcal/mol | 61.4 °C
GCGCCGCCGAAAGGCCGC (((..(((....)))))) | -15.2 kcal/mol | 56.3 °C
GCGCCGCGAAAGCCCCGC (((..((....))..))) | -17.7 kcal/mol | 39 °C
GCGCCGCGAAAGCCGTGC ((.(.((....)).).)) | -20.5 kcal/mol | 52.1 °C
GCGCCGCGAAAGCGAAGC ((..(((....)))..)) | -32 kcal/mol | 64.8 °C
GCGCCGCGAAAGCGATGC ((..(((....)))..)) | -19.4 kcal/mol | 60.8 °C
GCGCCGCGAAAGCGCAGC ((..(((....)))..)) | -14.1 kcal/mol | 59.8 °C
GCGCCGCGAAAGCTCCGC (((..((....))..))) | -16.8 kcal/mol | 44.9 °C
GCGCCGGGAAACCAGCGC ((((.((....)).)))) | -44.5 kcal/mol | 59.1 °C
GCGCCGTCGAAAGACCGC (((..(((....)))))) | -23.1 kcal/mol | 50.8 °C
GCGCGCCGAAAGGCCCGC (((.(((....))).))) | -32.2 kcal/mol | 68.5 °C
GCGCGCGAAAGCGCACGC ((((((....)))..))) | -11.7 kcal/mol | 67 °C
GCGCGCGAAAGCGGTCGC ((((((....)))..))) | -16.1 kcal/mol | 63.6 °C
GCGCGGACGAAAGTCCGC (((..(((....)))))) | -5.59 kcal/mol | 63.7 °C
GCGCGGCGAAAGCAGAGC ((.(.((....)).).)) | -25.1 kcal/mol | 63.8 °C
GCGCGGCGAAAGCAGGGC ((.(.((....)).).)) | -19.8 kcal/mol | 63.2 °C

Sequence | folding enthalpy [1] | Tm [2]
GCGCGGCGAAAGCAGTGC ((.(.((....)).).)) | -29.1 kcal/mol | 65.5 °C
GCGCGGCGAAAGCATCGC (((..((....))..))) | -20.6 kcal/mol | 57.5 °C
GCGCGGCGAAAGCCAGGC ((..(((....)))..)) | -14.1 kcal/mol | 54.4 °C
GCGCGGCGAAAGCCCGGC ((..(((....)))..)) | -12.8 kcal/mol | 59.7 °C
GCGCGGCGAAAGCCTGGC ((..(((....)))..)) | -15.3 kcal/mol | 47.9 °C
GCGCGGCGAAAGCGACGC (((..((....))..))) | -15.2 kcal/mol | 63.2 °C
GCGCGGCGAAAGCGGAGC ((.(.((....)).).)) | -22.5 kcal/mol | 60.4 °C
GCGCGGCGAAAGCGGTGC ((.(.((....)).).)) | -31.2 kcal/mol | 65.2 °C
GCGCGGCGAAAGCTGGGC ((.(.((....)).).)) | -32.4 kcal/mol | 67.2 °C
GCGCGGTCGAAAGACCGC (((..(((....)))))) | -5.31 kcal/mol | 67 °C
GCGCGTCGAAAGACCGC (((.(((....)))))) | -32.8 kcal/mol | 67.3 °C
GCGCGTCGAAAGACTCGC (((.(((....))).))) | -38.7 kcal/mol | 58.4 °C
GCGCGTGGAAACATGCGC ((((.((....)).)))) | -40.2 kcal/mol | 67.9 °C
GCGCGTTCGAAAGAACGC (((..(((....)))))) | -6.28 kcal/mol | 68 °C
GCGCTACGAAAGTACGC (((.(((....)))))) | -32.2 kcal/mol | 55.3 °C
GCGCTAGGAAACTGGTGC ((.(.((....)).).)) | -28.9 kcal/mol | 44.3 °C
GCGCTCCGAAAGGAACGC (((.(((....))).))) | -46.8 kcal/mol | 65 °C
GCGCTCGAAAGAGCTCGC ((((((....)))..))) | -14.4 kcal/mol | 47.8 °C
GCGCTCGGAAACGAACGC (((.(((....))).))) | -38.5 kcal/mol | 55.7 °C
GCGCTGCCGAAAGGCCGC (((..(((....)))))) | -17.8 kcal/mol | 58.5 °C
GCGCTGCGAAAGCAAAGC ((..(((....)))..)) | -17.7 kcal/mol | 60 °C
GCGCTGCGAAAGCAACGC (((.(((....))).))) | -49 kcal/mol | 61.5 °C
GCGCTGCGAAAGCACCGC (((.(((....))).))) | -46.8 kcal/mol | 53.9 °C
GCGCTGCGAAAGCACTGC ((..(((....)))..)) | -16.8 kcal/mol | 41 °C

Sequence | folding enthalpy [1] | Tm [2]
GCGCTGCGAAAGCCACGC (((..((....))..))) | -19.7 kcal/mol | 52.7 °C
GCGCTGCGAAAGCCCCGC (((..((....))..))) | -22.5 kcal/mol | 41.5 °C
GCGCTGCGAAAGCCGAGC ((.(.((....)).).)) | -23.2 kcal/mol | 50.8 °C
GCGCTGCGAAAGCCGGGC ((.(.((....)).).)) | -20.5 kcal/mol | 50.9 °C
GCGCTGCGAAAGCGCCGC (((..((....))..))) | -9.61 kcal/mol | 61.6 °C
GCGCTGCGAAAGCGTCGC (((..((....))..))) | -25.4 kcal/mol | 59.7 °C
GCGCTGGCGAAAGCCCGC (((..(((....)))))) | -17 kcal/mol | 55.5 °C
GCGCTGGGAAACCAACGC (((.(((....))).))) | -47.8 kcal/mol | 52.7 °C
GCGCTTCCGAAAGGACGC (((..(((....)))))) | -20.3 kcal/mol | 52 °C
GCGCTTGGAAACAAGCAC (.(((((....))))).) | -15.2 kcal/mol | 45.7 °C
GCGCTTGGAAACAGGTGC ((.(.((....)).).)) | -28.5 kcal/mol | 40.6 °C
GCGGAACCCCGC ((((....)))) | -21 kcal/mol | 51.3 °C
GCGGAACCCGC ((((...)))) | -20.8 kcal/mol | 53.8 °C
GCGGAACCGAAAGGTCGC (((..(((....)))))) | -27.7 kcal/mol | 54.7 °C
GCGGAAGGAAACTTCCAC (.(((((....))))).) | -15.9 kcal/mol | 37.4 °C
GCGGAATCCGC ((((...)))) | -23.4 kcal/mol | 51.7 °C
GCGGACACCGC ((((...)))) | -26.3 kcal/mol | 56.2 °C
GCGGACCCCCGC ((((....)))) | -34.6 kcal/mol | 53.3 °C
GCGGACGAAAGTCATCGC ((((((....)))..))) | -25.7 kcal/mol | 50.1 °C
GCGGACGAAAGTCCCGC ((((((....))).))) | -20.8 kcal/mol | 67.1 °C
GCGGACGAAAGTCGCCGC ((((((....)))..))) | -18.1 kcal/mol | 52.4 °C
GCGGACGCCCGC ((((....)))) | -20.1 kcal/mol | 56.1 °C
GCGGACTCCCGC ((((....)))) | -32.8 kcal/mol | 53.1 °C
GCGGAGACCCGC ((((....)))) | -20.5 kcal/mol | 52.8 °C

Sequence | folding enthalpy [1] | Tm [2]
GCGGAGCGAAAGCAACGC (((..((....))..))) | -20.2 kcal/mol | 66.9 °C
GCGGAGCGAAAGCACGGC ((.(.((....)).).)) | -9.69 kcal/mol | 45.5 °C
GCGGAGCGAAAGCCACGC (((..((....))..))) | -15.7 kcal/mol | 58.4 °C
GCGGAGCGAAAGCCCAGC ((.(.((....)).).)) | -12.1 kcal/mol | 42.5 °C
GCGGAGCGAAAGCGCGGC ((.(.((....)).).)) | -15.3 kcal/mol | 58.6 °C
GCGGAGCGAAAGCTCTGC ((.((((....)))).)) | -35.8 kcal/mol | 68 °C
GCGGAGCGAAAGCTTTGC ((..(((....)))..)) | -14.3 kcal/mol | 45.5 °C
GCGGAGGGAAACCTTCGC (((.(((....))).))) | -46.5 kcal/mol | 56.5 °C
GCGGAGTCCGC ((((...)))) | -25.6 kcal/mol | 52.4 °C
GCGGAGTCGAAAGACCGC (((..(((....)))))) | -38 kcal/mol | 53.7 °C
GCGGATACCCGC ((((....)))) | -24.3 kcal/mol | 54.2 °C
GCGGATCCGAAAGGACGC (((..(((....)))))) | -25.6 kcal/mol | 53.3 °C
GCGGATCGAAAGATTCGC (((.(((....))).))) | -45.9 kcal/mol | 60.8 °C
GCGGATGCCCGC ((((....)))) | -14.4 kcal/mol | 55 °C
GCGGATGGAAACGTCCGC (((((.(....).))))) | -45.9 kcal/mol | 62.6 °C
GCGGATGGAAACGTCTGC ((.((.(....).)).)) | -28.1 kcal/mol | 44.3 °C
GCGGATTTCCGC ((((....)))) | -22.4 kcal/mol | 64.6 °C
GCGGCAATCCGC ((((....)))) | -21.9 kcal/mol | 52.3 °C
GCGGCACCCGC ((((...)))) | -21.9 kcal/mol | 56.4 °C
GCGGCACCGAAAGGTCGC (((..(((....)))))) | -21.1 kcal/mol | 54.4 °C
GCGGCACTCCGC ((((....)))) | -25.8 kcal/mol | 57.5 °C
